For the first data set, the system named is Pontederia vaginalis. As to the kind of experiment: Post-emergence herbicidal activity against three-leaf stage Monochoria vaginalis under green-house condition by water injection treatment method. The data set is classed as functional.
Conditions: not given
The method in brief:
(§1)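 Greenhouse paddy test. Seed was sown on saturated Metro Mix, covered with about 0.5 cm mix and held 48 h dark at 30 °C, 95% RH; about 15 d from seed soaking to treatment. Treatment solution was injected into the water. Rates were set per pot surface area, with serial rates made by halving the volume delivered. Held at 16 h day length, 29 °C.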
`COc1cnc(OC)n2nc(NS(=O)(=O)c3c(OCC(F)F)cccc3C(F)(F)F)nc12` [PENOXSULAM] had a GR80 below 2 gAi/ha.

For the molecule `COc1cnc(OC)n2nc(NS(=O)(=O)c3c(OCC(F)(F)F)cccc3C(F)(F)F)nc12`, the GR80 is reported as 5 gAi/ha.

Regarding `COc1cnc(OC)n2nc(NS(=O)(=O)c3c(OC(CF)CF)cccc3C(F)(F)F)nc12`, the GR80 is recorded as 1 gAi/ha.

Another data set deals with Echinochloa crus-galli. In words: Post-emergence herbicidal activity against 3-4-leaf stage Echinochloa crus-galli (barnyard grass) under field condition by foliar application method.
Conditions: not given
The data set is classed as functional.
The molecule `COc1cnc(OC)n2nc(NS(=O)(=O)c3c(OCC(F)F)cccc3C(F)(F)F)nc12` [PENOXSULAM] displayed a GR80 of 9 gAi/ha.

Another data set concerns Oryza sativa. In words: Phytotoxicity against three to four-leaf stage japonica Oryza sativa (rice) under field condition by foliar application method. In kind it is organism-based. The following applies: in vivo.
Molecule `COc1cnc(OC)n2nc(NS(=O)(=O)c3c(OCC(F)F)cccc3C(F)(F)F)nc12` [PENOXSULAM] yielded a GR10 of 65 gAi/ha.

The test system of a further data set is Schoenoplectiella juncoides. As to the kind of experiment: Post-emergence herbicidal activity against two to three-leaf stage Schoenoplectiella juncoides under field condition by foliar application method. In kind it is functional.
Conditions: not given
Regarding `COc1cnc(OC)n2nc(NS(=O)(=O)c3c(OCC(F)F)cccc3C(F)(F)F)nc12` [PENOXSULAM], the GR80 turned out to be 6 gAi/ha.

With `COc1cnc(OC)n2nc(NS(=O)(=O)c3c(OC(CF)CF)cccc3C(F)(F)F)nc12`, the GR80 is listed as 20 gAi/ha.

The next data set concerns Echinochloa crus-galli. In words: Post-emergence herbicidal activity against 2-3-leaf stage Echinochloa crus-galli (barnyard grass) under field condition by foliar application method. The data set is classed as functional.
Conditions: not given
In turn, `COc1cnc(OC)n2nc(NS(=O)(=O)c3c(OCC(F)F)cccc3C(F)(F)F)nc12` [PENOXSULAM] showed a GR80 of 7 gAi/ha.

The molecule `COc1cnc(OC)n2nc(NS(=O)(=O)c3c(OC(CF)CF)cccc3C(F)(F)F)nc12` registered a GR80 of 15 gAi/ha.

For a further data set, the system named is Oryza sativa. As to the kind of experiment: Phytotoxicity against two to three-leaf stage indica Oryza sativa (rice) under field condition by foliar application method. The data set is classed as organism-based. The following applies: in vivo.
Consider `COc1cnc(OC)n2nc(NS(=O)(=O)c3c(OCC(F)F)cccc3C(F)(F)F)nc12` [PENOXSULAM], for which the GR10 is above 70 gAi/ha.

`COc1cnc(OC)n2nc(NS(=O)(=O)c3c(OC(CF)CF)cccc3C(F)(F)F)nc12` yielded a GR10 above 70 gAi/ha.

The subject of another data set is Schoenoplectiella juncoides. As to the kind of experiment: Post-emergence herbicidal activity against three-leaf stage Schoenoplectiella juncoides under field condition by water injection treatment method. In kind it is functional.
Conditions: not given
The method in brief:
(§2)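 Field trials: water-injected treatment applied to transplanted japonica rice and to weeds at the three-leaf stage, under rice-growing conditions in several countries.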
`COc1cnc(OC)n2nc(NS(=O)(=O)c3c(OCC(F)F)cccc3C(F)(F)F)nc12` [PENOXSULAM] displayed a GR80 of 9 gAi/ha.

Take `COc1cnc(OC)n2nc(NS(=O)(=O)c3c(OC(CF)CF)cccc3C(F)(F)F)nc12`: the GR80 is given as 15 gAi/ha.

The test system of the next data set is Pontederia vaginalis. As to the kind of experiment: Post-emergence herbicidal activity against three-leaf stage Monochoria vaginalis under field condition by water injection treatment method.
Conditions: not given
The data set is classed as functional. The method in brief: as §2
Turning to `COc1cnc(OC)n2nc(NS(=O)(=O)c3c(OCC(F)F)cccc3C(F)(F)F)nc12` [PENOXSULAM], the GR80 worked out at 6 gAi/ha.

In the case of `COc1cnc(OC)n2nc(NS(=O)(=O)c3c(OC(CF)CF)cccc3C(F)(F)F)nc12`, the GR80 was found to be 12 gAi/ha.

The next data set deals with Oryza sativa. In words: Phytotoxicity against three-leaf stage Oryza sativa (rice) under field condition by water injection treatment method. The data set is classed as organism-based.
Conditions: not given
The method in brief: as §2
Molecule `COc1cnc(OC)n2nc(NS(=O)(=O)c3c(OCC(F)F)cccc3C(F)(F)F)nc12` [PENOXSULAM] yielded a GR10 of 35 gAi/ha.

For the molecule `COc1cnc(OC)n2nc(NS(=O)(=O)c3c(OC(CF)CF)cccc3C(F)(F)F)nc12`, the GR10 is 70 gAi/ha.

The test system of a further data set is Echinochloa crus-galli. In words: Post-emergence herbicidal activity against three-leaf stage Echinochloa crus-galli (barnyard grass) under field condition by water injection treatment method. In kind it is functional.
Conditions: not given
The method in brief: as §2
For `COc1cnc(OC)n2nc(NS(=O)(=O)c3c(OCC(F)F)cccc3C(F)(F)F)nc12` [PENOXSULAM], the GR80 is recorded as 26 gAi/ha.

The molecule `COc1cnc(OC)n2nc(NS(=O)(=O)c3c(OC(CF)CF)cccc3C(F)(F)F)nc12` gave a GR80 of 35 gAi/ha.

For a further data set, the system named is Cyperus difformis. As to the kind of experiment: Post-emergence herbicidal activity against three-leaf stage Cyperus difformis under green-house condition by water injection treatment method. In kind it is functional.
Conditions: not given
The method in brief: as §1
Molecule `COc1cnc(OC)n2nc(NS(=O)(=O)c3c(OCC(F)F)cccc3C(F)(F)F)nc12` [PENOXSULAM] had a GR80 of 14 gAi/ha.

For `COc1cnc(OC)n2nc(NS(=O)(=O)c3c(OCC(F)(F)F)cccc3C(F)(F)F)nc12`, the GR80 was found to be 36 gAi/ha.

`COc1cnc(OC)n2nc(NS(=O)(=O)c3c(OC(CF)CF)cccc3C(F)(F)F)nc12` had a GR80 of 31 gAi/ha.

In a further data set the test system is Schoenoplectiella juncoides. In words: Post-emergence herbicidal activity against three-leaf stage Schoenoplectiella juncoides under green-house condition by water injection treatment method. The data set is classed as functional.
Conditions: not given
The method, boiled down:
as §1
For the molecule `COc1cnc(OC)n2nc(NS(=O)(=O)c3c(OCC(F)F)cccc3C(F)(F)F)nc12` [PENOXSULAM], the GR80 was 12 gAi/ha.

Take `COc1cnc(OC)n2nc(NS(=O)(=O)c3c(OCC(F)(F)F)cccc3C(F)(F)F)nc12`: the GR80 was 21 gAi/ha.

As to `COc1cnc(OC)n2nc(NS(=O)(=O)c3c(OC(CF)CF)cccc3C(F)(F)F)nc12`, the GR80 is 9 gAi/ha.

The next data set deals with Echinochloa crus-galli. As to the kind of experiment: Post-emergence herbicidal activity against three-leaf stage Echinochloa crus-galli (barnyard grass) under green-house condition by water injection treatment method. The data set is classed as functional.
Conditions: not given
The method, boiled down:
as §1
The molecule `COc1cnc(OC)n2nc(NS(=O)(=O)c3c(OCC(F)F)cccc3C(F)(F)F)nc12` [PENOXSULAM] gave a GR80 of 12 gAi/ha.

As for `COc1cnc(OC)n2nc(NS(=O)(=O)c3c(OCC(F)(F)F)cccc3C(F)(F)F)nc12`, the GR80 was 19 gAi/ha.

`COc1cnc(OC)n2nc(NS(=O)(=O)c3c(OC(CF)CF)cccc3C(F)(F)F)nc12` gave a GR80 of 14 gAi/ha.

The next data set relates to Oryza sativa. As to the kind of experiment: Phytotoxicity against three-leaf stage Oryza sativa (rice) under green-house condition by water injection treatment method.
Conditions: not given
The data set is classed as organism-based. The method in brief: as §1
`COc1cnc(OC)n2nc(NS(=O)(=O)c3c(OCC(F)F)cccc3C(F)(F)F)nc12` [PENOXSULAM]: the GR20 is listed as 75 gAi/ha.

Turning to `COc1cnc(OC)n2nc(NS(=O)(=O)c3c(OCC(F)(F)F)cccc3C(F)(F)F)nc12`, the GR20 came out at 51 gAi/ha.

Molecule `COc1cnc(OC)n2nc(NS(=O)(=O)c3c(OC(CF)CF)cccc3C(F)(F)F)nc12` came in with a GR20 of 140 gAi/ha.

The next data set concerns Sesbania herbacea. As to the kind of experiment: Post-emergence herbicidal activity against three to four-leaf stage Sesbania herbacea under field condition by foliar application method. The data set is classed as functional.
Conditions: not given
The molecule `COc1cnc(OC)n2nc(NS(=O)(=O)c3c(OCC(F)F)cccc3C(F)(F)F)nc12` [PENOXSULAM] came in with a GR80 of 7 gAi/ha.

The record behind these values is ChEMBL document CHEMBL3046654, “Penoxsulam--structure-activity relationships of triazolopyrimidine sulfonamides” (Bioorg Med Chem, 2009).
